The results in this text go back to ChEMBL document CHEMBL1124497, “Thromboxane A2 synthetase inhibitors. 2. Syntheses and activities of tetrahydronaphthalene and indan derivatives” (J Med Chem, 1989).

Common to all, as to assay type: functional
Assay [1] concerns Rattus norvegicus. In words: Enhancement of prostaglandin E2 levels in serum of incubated whole blood at 1 hr after an oral dose of 1 mg/kg. A digest of the protocol: (§1)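 Rats were dosed orally at 1 mg/kg with compound suspended in water; controls received vehicle. Whole blood was drawn from the external jugular vein under anesthesia at 1, 3 and 6 h, held on ice 15 min, then clotted at 37 °C for 1 h. Serum was separated at 1000g for 10 min. TXB₂, 6-keto-PGF₁α (the PGI₂ metabolite) and PGE₂ were measured by radioimmunoassay. Prostanoid enhancement is expressed as x-fold at 1 h.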

For assay [2], the system named is Rattus norvegicus. In words: Increase in serum prostaglandin I2 levels in incubated whole blood from rats, 1 hr following 1 mg/kg p.o. The note with it: route oral. In a few lines: as §1
The species named for assay [3] is Rattus norvegicus. In words: In vitro inhibition of thromboxane A2 production in rat platelet-rich plasma. A digest of the protocol: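 Citrated rat platelet-rich plasma (4 × 10⁷ platelets) was preincubated with compound for 1 min at room temperature with gentle shaking. Sodium arachidonate (final 0.5 mmol) started the reaction, which ran 5 min at room temperature with vigorous shaking. Indomethacin (final 0.1 mmol) stopped it. After centrifugation (1000g, 5 min), supernatant TXB₂ was measured by radioimmunoassay. IC₅₀ is the concentration giving 50% inhibition of TXB₂ production.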

The test system of assay [4] is Rattus norvegicus. In words: Inhibition of thromboxane B2 production in whole blood of rats, 3h after a peroral dose of 1.0 mg/kg. The note with it: route oral. A digest of the protocol: as §1
For assay [5], the system named is Rattus norvegicus. Description: Inhibition of thromboxane B2 production in whole blood of rats, 6 hr after a peroral dose of 1.0 mg/kg. Conditions: route oral. A digest of the protocol:
as §1

For assay [6], the system named is Rattus norvegicus. Description: Inhibition of thromboxane B2 production in whole blood of rats 1 hr following 1 mg/kg p.o. The note with it: route oral. In a few lines: as §1
Assay [7] concerns Rattus norvegicus. Description: Inhibition of thromboxane B2 production in whole blood of rat 75 min after intravenous injection of compound at 0.1 mg/kg. Conditions: 1.25 h. In a few lines: (§2)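 The compound was given intravenously to rats in physiological saline; controls received vehicle. Whole blood was drawn from the external jugular vein under anesthesia at 15, 45 and 75 min. Samples were kept on ice 15 min, clotted at 37 °C for 1 h and centrifuged (1000g, 10 min). Serum TXB₂ was measured by radioimmunoassay and expressed as % inhibition.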

For assay [8], the system named is Rattus norvegicus. Description: Inhibition of thromboxane B2 production in whole blood of rat 15 min after intravenous injection of compound at 0.1 mg/kg. Conditions: 0.25 h. In a few lines: as §2
Assay [9] has as its system Rattus norvegicus. Description: Inhibition of thromboxane B2 production in whole blood of rat 45 min after intravenous injection of compound at 0.1 mg/kg. The note with it: 0.75 h. A digest of the protocol: as §2
The subject of assay [10] is Rattus norvegicus. Description: Inhibition of thromboxane A2 production in whole blood of rats, 4 hr after a peroral dose of 1.0 mg/kg. Conditions: route oral.
In assay [11] the test system is Rattus norvegicus. In words: Inhibition of thromboxane A2 production in whole blood of rats, 4 hr after a peroral dose of 0.1 mg/kg. The note with it: route oral.
Assay [12] deals with Rattus norvegicus. In words: Inhibition of thromboxane B2 production in whole blood of rats, 1 hr after a peroral dose of 0.1 mg/kg. Conditions: route oral.
The subject of assay [13] is Rattus norvegicus. In words: Inhibition of thromboxane B2 production in whole blood of rats, 4 hr after a peroral dose of 0.1 mg/kg. The note with it: route oral.

`Cl.O=C(O)C1CCc2cc(Cn3ccnc3)ccc2C1` (stereo unspecified): the x fold came to 4.79 in [1] and 2.22 in assay [2]. In addition, the IC50 in assay [3] was 1400 nM. The values for the inhibition in vivo at 1 mg/kg in assay [4], in [5] and in assay [6] were 69%, 49% and 88%, respectively.

For the compound `O=C([O-])C1CCc2cc(Cc3cncs3)ccc2C1.[Na+]` (stereo unspecified), the x fold in assay [1] was determined as 5.91; in assay [2] it was 2.65. Half-maximal inhibition in [3] (IC50) was put at 1900 nM. In addition, the inhibition in vivo at 1 mg/kg in assay [6] came out at 69%.

Take `O=C(O)c1ccc(OCCc2cncs2)cc1`: the x fold in [2] stood at 3.14. This compound came in with an IC50 in [3] of 3800 nM. The values for the inhibition in vivo at 1 mg/kg in assay [4], in [5] and in assay [6] were 83%, 54% and 88%, respectively.

Consider `O=C([O-])c1cccc2c1CCCC2CCc1cncs1.[Na+]` (stereo unspecified), for which the figures for the x fold in [1] and in [2] were 5.63 and 2.68, respectively. In [3], this compound registered an IC50 of 370 nM. The inhibition in vivo at 1 mg/kg in [4] was found to be 93%; in assay [5] it was 86%; in assay [6], 97%. The inhibition in vivo at 0.1 mg/kg in assay [7] stood at 67%; in assay [8] it was 88%; in [9], 79%.

`O=C(O)CCCC/C=C(\c1ccccc1)c1cccnc1` [(E)-ISBOGREL]: the inhibition in vivo at 1 mg/kg in [10] amounted to 80%; in assay [6] it was 96%. Further, the IC50 in assay [3] stood at 250 nM. Also, the results for the inhibition in vivo at 0.1 mg/kg in assay [11] and in assay [12] were 40% and 75%, respectively.

On to `Cl.O=C(O)C1Cc2ccc(Cn3ccnc3)cc2C1` (stereo unspecified), for which the x fold in assay [1] is on record as 7.27; in [2] it was 3.14. For the same compound, 7200 nM corresponded to half-maximal inhibition in assay [3] (IC50). Also, the inhibition in vivo at 1 mg/kg in assay [4] was 75%; in assay [5] it was 61%; in [6], 87%. The inhibition in vivo at 0.1 mg/kg in assay [7] came out at 32%; in [8], 58%; in assay [9], 46%.

Regarding `O=C(O)c1cccc2c1CCC2CCn1ccnc1` (stereo unspecified), in assay [3], the IC50 stood at 860 nM. For the same compound, in [6], 1 mg/kg produced 97% inhibition in vivo.

In the case of `O=C(O)/C=C/c1ccc(Cn2ccnc2)cc1` [OZAGREL], the x fold in [1] amounted to 4.8; in assay [2], 2.5. The concentration for half-maximal inhibition (IC50) in [3] came to 4500 nM. The inhibition in vivo at 1 mg/kg in [4] came out at 42%; in [5] it was 11%; in assay [6] it was 91%. In addition, the figures for the inhibition in vivo at 0.1 mg/kg in [7], in assay [8] and in assay [9] were 46%, 89% and 72%, respectively.

As for `Cc1c(Cn2ccnc2)c2ccccc2n1CCC(=O)O` [DAZMEGREL], the x fold in assay [1] was 5.36; in [2], 2.26. The same compound came in with an IC50 in assay [3] of 12000 nM. The figures for the inhibition in vivo at 1 mg/kg in assay [4], in assay [5] and in assay [6] were 71%, 40% and 92%, respectively. Besides, the inhibition in vivo at 0.1 mg/kg in [7] is 29%; in [8] it was 11%; in assay [9], 46%.

Regarding `Cl.O=C(O)c1ccc2c(c1)CCC(Cn1ccnc1)C2` (stereo unspecified), the values for the x fold in assay [1] and in [2] were 5.9 and 2.91, respectively. In addition, the half-maximal inhibitory concentration (IC50) in assay [3] amounted to 1100 nM. Also, the inhibition in vivo at 1 mg/kg is 93% in [4], 88% in [5] and 98% in assay [6]. Besides, the inhibition in vivo at 0.1 mg/kg in [13] stood at 76%; in assay [7] it was 88%; in assay [12], 85%; in [8], 95%; in [9], 93%.

With `O=C([O-])c1ccc2c(c1)CC(Cc1cncs1)C2.[Na+]` (stereo unspecified), the x fold in [1] was determined as 9.55; in assay [2] it was 3.52. The compound also gave an IC50 in assay [3] of 400 nM. Moreover, the inhibition in vivo at 1 mg/kg in assay [4] stood at 87%; in [5], 52%; in assay [6], 94%. Besides, the inhibition in vivo at 0.1 mg/kg in [7] amounted to 26%; in assay [8], 77%; in [9], 62%.

As to `O=C(O)/C=C/c1ccc(Cc2cncs2)cc1`, in assay [3], inhibition was half-maximal at 1500 nM (IC50). This compound returned an inhibition in vivo at 1 mg/kg in assay [6] of 39%.

In assay [3], `C/C(=C\c1ccc(Cc2cncs2)cc1)C(=O)O` displayed an IC50 of 220 nM. The compound further had an inhibition in vivo at 1 mg/kg in [6] of 44%.

As to `C/C(=C\c1ccc(Cc2cccnc2)cc1)C(=O)O`, the figures for the x fold in assay [1] and in assay [2] were 3.87 and 2.55, respectively. For the same compound, the IC50 in [3] was 150 nM. Moreover, the inhibition in vivo at 1 mg/kg was found to be 64% in assay [4], 44% in assay [5] and 71% in assay [6].

For `O=C([O-])c1ccc2c(c1)CCC(Cc1cncs1)C2.[Na+]` (stereo unspecified), the values for the x fold in [1] and in assay [2] were 5.26 and 2.55, respectively. This compound also came in with an IC50 in assay [3] of 140 nM. Besides, the inhibition in vivo at 1 mg/kg in [4] stood at 88%; in assay [5] it was 78%; in assay [6], 93%. Moreover, the figures for the inhibition in vivo at 0.1 mg/kg in assay [7], in [8] and in [9] were 75%, 90% and 87%, respectively.

Turning to `Cl.O=C(O)c1ccc2c(c1)CC(Cn1ccnc1)CC2` (stereo unspecified), the x fold in assay [1] stood at 4.27; in assay [2], 1.99. The IC50 in assay [3] stood at 5600 nM. In assay [6], this compound displayed an inhibition in vivo at 1 mg/kg of 57%.

As to `O=C(O)c1ccc(OCCn2ccnc2)cc1` [DAZOXIBEN], the x fold was 3.91 in assay [1] and 1.9 in assay [2]. This compound gave a 50% inhibitory concentration (IC50) in assay [3] of 11000 nM. Moreover, the inhibition in vivo at 1 mg/kg is 21% in [4], 8% in assay [5] and 50% in assay [6]. The inhibition in vivo at 0.1 mg/kg amounted to 25% in assay [8] and 6% in [9].

Turning to `Cl.O=C(O)c1ccc2c(c1)CC(Cn1ccnc1)C2` (stereo unspecified), the figures for the x fold in [1] and in [2] were 6.93 and 3.57, respectively. The compound also had a half-inhibitory concentration (IC50) in assay [3] of 6600 nM. Moreover, the inhibition in vivo at 1 mg/kg in assay [4] was determined as 90%; in [5], 74%; in [6], 95%. In addition, the inhibition in vivo at 0.1 mg/kg in assay [7] came out at 51%; in assay [8], 73%; in [9], 60%.

In the case of `O=C(O)c1ccc2c(c1)CCCC2CCn1ccnc1` (stereo unspecified), the x fold in assay [1] turned out to be 10.05; in [2], 3.38. Also, 14000 nM corresponded to half-maximal inhibition in assay [3] (IC50). In addition, the inhibition in vivo at 1 mg/kg in assay [4] is 59%; in assay [5], 28%; in assay [6] it was 93%. The inhibition in vivo at 0.1 mg/kg in assay [7] is 46%; in assay [8], 84%; in assay [9], 53%.

On to `Cl.O=C(O)c1cccc2c1CCCC2CCn1ccnc1` (stereo unspecified), for which the x fold in [1] is given as 5.88; in assay [2], 3.02. In addition, in assay [3], 5400 nM corresponded to half-maximal inhibition (IC50). Also, the inhibition in vivo at 1 mg/kg was 93% in [4], 76% in assay [5] and 93% in assay [6]. Moreover, the inhibition in vivo at 0.1 mg/kg in assay [7] amounted to 64%; in assay [8], 79%; in assay [9], 74%.
